Reference: ChEMBL document CHEMBL1123394, “Systematic synthesis and biological evaluation of alpha- and beta-D-xylofuranosyl nucleosides of the five naturally occurring bases in nucleic acids and related analogues” (J Med Chem, 1986)
Converted amounts (≈) assume the structure as drawn.

Experiments:
Vero [1] = experiment: Antiviral activity was measured against Reo virus-1 in african green monkey kidney (Vero B) cells.; type: functional; conditions: Chlorocebus sabaeus
How it was run: (§1)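 Inhibition of virus-induced cytopathogenicity scored in cell culture monolayers. Test compounds dissolved in growth medium at 100, 10, or 1 μg/mL or less.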

HeLa [2] = experiment: Concentration required for microscopically detectable alteration of the normal cell morphology in HeLa cells.; type: functional; conditions: Homo sapiens
How it was run: (§2)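 Host-cell morphology inspected microscopically for detectable alteration, with compounds in growth medium at up to 200 or 400 μg/mL.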

[3] = Antiviral activity was measured against Herpes simplex virus (HSV-1 KOS) in rabbit kidney cells.; type: functional; conditions: Oryctolagus cuniculus
How it was run: (§3)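 Inhibition of virus-induced cytopathogenicity in cell culture. Compounds were dissolved in growth medium at 100, 10 or 1 μg/mL or less.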

[4] = Antiviral activity was measured against Herpes simplex virus (HSV-2 G) in rabbit kidney cells.; type: functional; conditions: Oryctolagus cuniculus; how it was run: as §1
[5] = Concentration required for microscopically detectable alteration of the normal cell morphology in PRK cells.; type: functional; conditions: Oryctolagus cuniculus; how it was run: as §2
HeLa [6] = experiment: Antiviral activity was measured against Coxsackie virus B4 in HeLa cells.; type: functional; conditions: Homo sapiens; how it was run: as §3
[7] = Antiviral activity was measured against Vesicular stomatitis virus in rabbit kidney cells.; type: functional; conditions: Oryctolagus cuniculus; how it was run: as §3
Vero [8] = experiment: Antiviral activity was measured against Coxsackie virus B4 in african green monkey kidney (Vero B) cells.; type: functional; conditions: Chlorocebus sabaeus; how it was run: as §1
HeLa [9] = experiment: Antiviral activity was measured against Polio virus-1 in HeLa cells.; type: functional; conditions: Homo sapiens; how it was run: as §3
Vero [10] = experiment: Antiviral activity was measured against forest virus in african green monkey kidney (Vero B) cells.; type: functional; conditions: Chlorocebus sabaeus; how it was run: as §1
Vero [11] = experiment: Antiviral activity was measured against Sindbis virus in african green monkey kidney (Vero B) cells.; type: functional; conditions: Chlorocebus sabaeus; how it was run: as §1
Vero [12] = experiment: Concentration required for microscopically detectable alteration of the normal cell morphology in Vero B cells.; type: functional; conditions: Chlorocebus sabaeus; how it was run: as §2
WI-38 [13] = experiment: Antiviral activity was measured against Rhino virus-9 in human diploid (WI-38) cells.; type: functional; how it was run: as §1
WI-38 [14] = experiment: Concentration required for microscopically detectable alteration of the normal cell morphology in Wi-38 cells.; type: functional; conditions: Homo sapiens; how it was run: as §2
[15] = Antiviral activity was measured against Vaccinia virus in rabbit kidney cells.; type: functional; conditions: Oryctolagus cuniculus; how it was run: as §3
WI-38 [16] = experiment: Antiviral activity was measured against Rhino virus-1A in human diploid (WI-38) cells.; type: functional; how it was run: as §1
Vero [17] = experiment: Antiviral activity was measured against Parainfluenza virus-3 in african green monkey kidney (Vero B) cells.; type: functional; conditions: Chlorocebus sabaeus; how it was run: as §1
HeLa [18] = experiment: Antiviral activity was measured against Vesicular stomatitis virus in HeLa cells.; type: functional; conditions: Homo sapiens; how it was run: as §3
Mus musculus [19] = experiment: Efficacy expressed as number of surviving mice infected with herpetic encephalitis at dose of 150 mg/kg; T is Toxic; type: functional, organism-based; design: dose 150 mg/kg
[20] = Concentration required to reduce DNA synthesis in primary rabbit kidney cells using [3H-Methyl]-dThd incorporation; type: functional; conditions: Oryctolagus cuniculus, read-out: ID50 (the source's name)
How it was run: (§4)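 Primary rabbit kidney cells with compounds in growth medium at 100, 10, or 1 μg/mL or less. Cell number and incorporation of [3H-methyl]dThd (DNA), [3H-5]Urd (RNA) or [3H2-4,5]leucine (protein) measured. ID50 taken as the dose giving 50% reduction in cell number or in DNA, RNA or protein synthesis.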

[21] = Number of living cells on the proliferation of mouse myeloma cells SP2 was measured at concentration 100 ug/mL at 96 h.; type: functional
How it was run: (§5)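 Mouse myeloma SP2 cells seeded at 123 × 10^3 cells and exposed to compound at 1, 10 or 100 μg/mL in growth medium. Living cells counted at 0, 48 and 96 h alongside untreated controls.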

[22] = Concentration required to reduce protein synthesis in primary rabbit kidney cells usingi [3H2-4,5]leucine incorporation; type: functional; conditions: Oryctolagus cuniculus, read-out: ID50 (the source's name); how it was run: as §4
[23] = dose required to reduce primary rabbit kidney cell growth; type: functional; conditions: Oryctolagus cuniculus, read-out: ID50 (the source's name); how it was run: as §4
[24] = Number of living cells on the proliferation of mouse myeloma cells SP2 was measured at concentration 100 ug/mL at 48 hr.; type: functional; how it was run: as §5
[25] = Concentration required to reduce RNA synthesis in primary rabbit kidney cells using [3H-5]-Urd incorporation; type: functional; conditions: Oryctolagus cuniculus, read-out: ID50 (the source's name); how it was run: as §4
Mus musculus [26] = species: Mus musculus; experiment: Efficacy expressed as number of surviving mice infected with herpetic encephalitis at dose of 75 mg.kg; type: functional
How it was run: (§6)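 Young mice (10 g) were inoculated intracerebrally with 0.03 mL of herpes simplex virus suspension containing ca. 4 CCID50. Compound was given at 75 or 150 mg/kg per day as two daily intraperitoneal injections for 4 days. Read-out was the number of surviving mice.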

[27] = Number of living cells on the proliferation of mouse myeloma cells SP2 was measured at concentration 100 ug/mL at 0h.; type: functional; how it was run: as §5
Mus musculus [28] = experiment: Efficacy expressed as number of surviving mice infected with herpetic encephalitis at dose of 0 mg/kg; type: functional
Mus musculus [29] = experiment: Toxicity of compound against mice was determined at a concentration of 250 mg/kg; type: organism-based; design: dose 250 mg/kg; conditions: in vivo
How it was run: (§7)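 Swiss mice (20-24 g) received a single intraperitoneal dose of 100-2,000 mg/kg. Compound was suspended in distilled water containing 0.2 g Tween 80 and 0.2 g (carboxymethyl)cellulose per 100 mL. Mice were followed for 14 days for acute toxicity.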

Mus musculus [30] = experiment: Efficacy expressed as number of surviving mice infected with herpetic encephalitis at dose of 150 mg/kg; type: functional; how it was run: as §6
Mus musculus [31] = experiment: Toxicity of compound against mice was determined at a concentration of 750 mg/kg; type: organism-based; design: dose 750 mg/kg; conditions: in vivo; how it was run: as §7
Mus musculus [32] = experiment: Toxicity of compound against mice was determined at a concentration of 100 mg/kg; type: organism-based; design: dose 100 mg/kg; conditions: in vivo; how it was run: as §7
HeLa [33] = experiment: Antiviral activity was measured against vesicular stomatitis virus in HeLa cells.; type: functional; conditions: Homo sapiens; how it was run: as §3
Mus musculus [34] = experiment: Toxicity of compound against mice was determined at a concentration of 1200 mg/kg; type: organism-based; design: dose 1200 mg/kg; conditions: in vivo; how it was run: as §7
Mus musculus [35] = experiment: Toxicity of compound against mice was determined at a concentration of 2000 mg/kg; type: organism-based; design: dose 2000 mg/kg; conditions: in vivo; how it was run: as §7
HeLa [36] = experiment: Antiviral activity was measured against polio virus-1 in HeLa cells.; type: functional; conditions: Homo sapiens; how it was run: as §3
[37] = Antiviral activity was measured against vesicular stomatitis virus in rabbit kidney cells.; type: functional; conditions: Oryctolagus cuniculus; how it was run: as §3
[38] = Antiviral activity was measured against vaccinia virus in rabbit kidney cells.; type: functional; conditions: Oryctolagus cuniculus; how it was run: as §3
[39] = Dose required to reduce primary rabbit kidney cell growth; type: functional; conditions: Oryctolagus cuniculus, read-out: ID50 (the source's name); how it was run: as §4
[40] = Number of living cells on the proliferation of mouse myeloma cells SP2 was measured at concentration 10 ug/mL at 48 hr.; type: functional; how it was run: as §5
[41] = Number of living cells on the proliferation of mouse myeloma cells SP2 was measured at concentration 10 ug/mL at 96 h.; type: functional; how it was run: as §5
[42] = Number of living cells on the proliferation of mouse myeloma cells SP2 was measured at concentration 1 ug/mL at 48 hr.; type: functional; how it was run: as §5
[43] = Number of living cells on the proliferation of mouse myeloma cells SP2 was measured at concentration 1 ug/mL at 0h.; type: functional; how it was run: as §5
[44] = Number of living cells on the proliferation of mouse myeloma cells SP2 was measured at concentration 1 ug/mL at 96 h.; type: functional; how it was run: as §5

SMILES | MCC (Vero [1]) [µg/mL] | MCC (HeLa [2]) [µg/mL] | MCC [3] [µg/mL] | MCC [4] [µg/mL] | MCC [5] [µg/mL] | MCC (HeLa [6]) [µg/mL] | MCC [7] [µg/mL] | MCC (Vero [8]) [µg/mL] | MCC (Vero [10]) [µg/mL] | MCC (Vero [11]) [µg/mL] | MCC (Vero [12]) [µg/mL] | MCC (WI-38 [13]) [µg/mL] | MCC (WI-38 [14]) [µg/mL] | MCC [15] [µg/mL] | MCC (WI-38 [16]) [µg/mL] | MCC (Vero [17]) [µg/mL] | IC50 [20] [µg/mL] | No. of living cells [21] | IC50 [22] [µg/mL] | IC50 [25] [µg/mL] | also measured
NC(=O)c1ncn([C@@H]2O[C@H](CO)[C@@H](O)[C@H]2O)n1 [RIBAVIRIN] | 7 | ≥ 400 | > 400 | > 400 | > 400 | 70 | 100 | 70 | 70 | 70 | ≥ 400 | 70 | > 400 | 7 | 150 | 20 |  |  |  |  | MCC (HeLa [9]): 70 µg/mL; MCC (HeLa [18]): 20 µg/mL
Nc1nc(O)c2ncn([C@@H]3O[C@H](CO)[C@H](O)[C@H]3O)c2n1 | > 400 | 400 | 70 | 70 | > 200 | > 200 | > 200 | > 400 | > 400 | > 400 | > 400 | > 400 | > 400 | 10 | > 400 | > 400 | 71 (≈ 251 µM) | 0 | 148 (≈ 523 µM) | 61 (≈ 215 µM) | Efficacy (Mus musculus [19]): Toxic; IC50 [23]: 62 µg/mL (≈ 219 µM); No. of living cells [24]: 0.024; Efficacy (Mus musculus [26]): 3 mg/kg; No. of living cells [27]: 0.123; Efficacy (Mus musculus [28]): 0 mg/kg
Nc1ncnc2c1ncn2[C@@H]1O[C@H](CO)[C@@H](O)[C@@H]1O [VIDARABINE] | 150 | ≥ 200 | 20 | 10 | ≥ 200 | > 100 | 70 | > 100 | > 100 | > 100 | ≥ 200 | > 100 | ≥ 100 | 2 | > 100 | 150 | 31 (≈ 116 µM) |  | > 200 | 15 (≈ 56.1 µM) | No. of dead mice (Mus musculus [29]): 0; Efficacy (Mus musculus [30]): 0 mg/kg; No. of dead mice (Mus musculus [31]): 0; No. of dead mice (Mus musculus [32]): 0; MCC (HeLa [33]): 150 µg/mL; No. of dead mice (Mus musculus [34]): 0; IC50 [23]: 27 µg/mL (≈ 101 µM); Efficacy (Mus musculus [26]): 0 mg/kg; Efficacy (Mus musculus [28]): 0 mg/kg; No. of dead mice (Mus musculus [35]): 0
Nc1ncnc2c1ccn2[C@@H]1O[C@H](CO)[C@@H](O)[C@H]1O [TUBERCIDIN] | 0.1 | ≥ 1 | > 0.1 | > 0.1 | ≥ 0.4 | 0.2 |  | > 0.1 | > 0.4 | > 0.1 | ≥ 0.4 | 0.007 | 0.4 |  | 0.01 | 0.2 |  |  |  |  | MCC (HeLa [33]): 0.07 µg/mL; MCC (HeLa [36]): 0.2 µg/mL; MCC [37]: 0.07 µg/mL; MCC [38]: > 0.1 µg/mL
Nc1ncnc2c1ncn2[C@@H]1O[C@H](CO)[C@H](O)[C@H]1O | > 40 | 100 | > 40 | > 40 | > 100 | > 40 |  | > 40 | > 40 | > 40 | > 100 | 20 | 200 |  | 20 | > 40 | 17 (≈ 63.6 µM) | 0 | 37 (≈ 138 µM) | 46 (≈ 172 µM) | IC50 [39]: 23 µg/mL (≈ 86.1 µM); No. of living cells [40]: 0.048; No. of living cells [24]: 0.008; No. of living cells [41]: 0.4; No. of living cells [42]: 0.864; No. of living cells [27]: 0.123; No. of living cells [43]: 0.123; No. of living cells [44]: 1.368
